Measurements published in ChEMBL document CHEMBL1649123, “Erythromycin- and chloramphenicol-induced ribosomal assembly defects are secondary effects of protein synthesis inhibition” (2009).
Converted amounts (≈) assume the structure as drawn. The source made the active and inactive calls. No cut-off for these calls is given here.

Columns and labels:
[1] = system: Escherichia coli; experiment: Inhibition of large ribosomal subunit assembly in Escherichia coli assessed as accumulation of 23S rRNA in 40S fraction at 7 ug/ml after 1 hr by sucrose gradient fractionation at 37 degC; format: functional, organism-based
How it was run: (§1)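 MG1655 grown in 2× YT at 25 or 37°C to A600 0.2, then drug added (final concentration as per line). Incubated 2 h at 25°C or 1 h at 37°C. Freeze-thaw lysis used lysozyme and DNase I. Lysate was run on a 10–25% sucrose gradient in buffer D, pH 8, for 13.5 h at 4°C. Fraction RNA was dot-blotted with 32P-labelled 16S/23S oligonucleotide probes, loading 0.2 pmol 50S-fraction 23S RNA.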

[2] = system: Escherichia coli; experiment: Inhibition of small ribosomal subunit assembly in Escherichia coli assessed as accumulation of 16S rRNA at 7 ug/ml after 1 hr by sucrose gradient fractionation at 37 degC; format: functional, organism-based; how it was run: as §1
[3] = system: Escherichia coli; experiment: Inhibition of ribosomal subunit assembly in Escherichia coli assessed as retardation of 16S rRNA processing at 7 ug/ml after 1 hr by primer extension analysis at 37 degC; format: functional, organism-based
How it was run: (§2)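 Ribosomes from MG1655 drug-treated in 2× YT (1 h at 37°C or 2 h at 25°C from A600 0.2) were separated on 10–25% sucrose gradients. RNA was isolated from fractions by isopropanol precipitation and guanidinium thiocyanate/silica binding. 5′ ends of 23S and 16S rRNA were mapped by reverse transcription from specific primers, alongside sequencing lanes.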

[4] = system: Escherichia coli; experiment: Inhibition of large ribosomal subunit assembly in Escherichia coli assessed as accumulation of 23S rRNA in 70S and 50S fractions at 7 ug/ml after 1 hr by sucrose gradient fractionation at 37 degC; format: functional, organism-based; how it was run: as §1
[5] = system: Escherichia coli; experiment: Inhibition of ribosomal subunit assembly in Escherichia coli assessed as accumulation of partially processed 23S rRNA in 30S, 40S and 50S fractions at 7 ug/ml after 2 hrs by primer extension analysis at 25 degC; format: functional, organism-based; how it was run: as §2
[6] = system: Escherichia coli; experiment: Inhibition of ribosomal subunit assembly in Escherichia coli assessed as accumulation of assembly-deffective particles between 50S and 20S regions after 60 mins by sucrose gradient fractionation; format: functional, organism-based
How it was run: (§3)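 Cells grown at 37°C in tryptone/yeast extract/NaCl to A600 0.2, then exposed to erythromycin (final 100 μg/ml) or chloramphenicol (final 7 μg/ml). After 5, 10 or 60 min, pulsed 5 min with [3H]uridine, 2 μCi per 50 ml; some samples chased 5 min with rifampin, final 500 μg/ml. Sucrose gradients cut into 40 fractions; TCA-precipitable radioactivity counted by scintillation.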

[7] = system: Escherichia coli; experiment: Inhibition of ribosomal subunit assembly in Escherichia coli assessed as accumulation of partially processed 23S rRNA in 30S, 40S and 50S fractions at 7 ug/ml after 1 hr by primer extension analysis at 37 degC; format: functional, organism-based; how it was run: as §2
[8] = system: Escherichia coli; experiment: Inhibition of ribosomal subunit assembly in Escherichia coli assessed as retardation of 16S rRNA processing at 100 ug/ml after 2 hrs by primer extension analysis at 25 degC; format: functional, organism-based; how it was run: as §2
[9] = system: Escherichia coli; experiment: Inhibition of ribosomal subunit assembly in Escherichia coli assessed as reduction in mature 23S rRNA at 7 ug/ml; format: functional
[10] = system: Escherichia coli; experiment: Inhibition of ribosomal subunit assembly in Escherichia coli assessed as accumulation of partially processed 23S rRNA in 30S, 40S and 50S fractions at 100 ug/ml after 2 hrs by primer extension analysis at 25 degC; format: functional, organism-based; how it was run: as §2
[11] = system: Escherichia coli; experiment: Inhibition of small ribosomal subunit assembly in Escherichia coli assessed as accumulation of 16S rRNA at 7 ug/ml after 2 hrs by sucrose gradient fractionation at 25 degC; format: functional, organism-based; how it was run: as §1
[12] = system: Escherichia coli; experiment: Inhibition of ribosomal subunit assembly in Escherichia coli assessed as retardation of 16S rRNA processing at 7 ug/ml after 2 hrs by primer extension analysis at 25 degC; format: functional, organism-based; how it was run: as §2
[13] = system: Escherichia coli; experiment: Inhibition of large ribosomal subunit assembly in Escherichia coli assessed as accumulation of 23S rRNA in 70S and 50S fractions at 7 ug/ml after 2 hrs by sucrose gradient fractionation at 25 degC; format: functional, organism-based; how it was run: as §1
[14] = system: Escherichia coli; experiment: Inhibition of large ribosomal subunit assembly in Escherichia coli assessed as accumulation of 23S rRNA in 40S fraction at 7 ug/ml after 2 hrs by sucrose gradient fractionation at 25 degC; format: functional, organism-based; how it was run: as §1
[15] = system: Escherichia coli; experiment: Inhibition of ribosomal subunit assembly in Escherichia coli assessed as accumulation of assembly-deffective particles between 50S and 20S regions after 10 mins by sucrose gradient fractionation; format: functional, organism-based; how it was run: as §3
[16] = system: Escherichia coli; experiment: Antimicrobial activity against Escherichia coli at 7 ug/ml after 8 hrs; format: functional
How it was run: (§4)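 E. coli MG1655 culture growth followed by optical density over 8 h, with the drug-treated culture expressed relative to an untreated control culture.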

[17] = system: Escherichia coli; experiment: Inhibition of ribosomal subunit assembly in Escherichia coli assessed as retardation of 16S rRNA processing at 100 ug/ml after 1 hr by primer extension analysis at 37 degC; format: functional, organism-based; how it was run: as §2
[18] = system: Escherichia coli; experiment: Inhibition of ribosomal subunit assembly in Escherichia coli assessed as accumulation of partially processed 23S rRNA in 30S, 40S and 50S fractions at 100 ug/ml after 1 hr by primer extension analysis at 37 degC; format: functional, organism-based; how it was run: as §2
[19] = system: Escherichia coli; experiment: Inhibition of large ribosomal subunit assembly in Escherichia coli assessed as accumulation of 23S rRNA in 40S fraction at 100 ug/ml after 1 hr by sucrose gradient fractionation at 37 degC; format: functional, organism-based; how it was run: as §1
[20] = system: Escherichia coli; experiment: Inhibition of large ribosomal subunit assembly in Escherichia coli assessed as accumulation of 23S rRNA in 70S and 50S fractions at 100 ug/ml after 2 hrs by sucrose gradient fractionation at 25 degC; format: functional, organism-based; how it was run: as §1
[21] = system: Staphylococcus aureus; experiment: Antimicrobial activity against Staphylococcus aureus UCN18 with A2059G mutation in rrl allele; format: functional
How it was run: (§5)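 Clinical S. aureus isolates carrying rRNA operon mutations: UCN14 has A2058T in 4 of 5 rrl alleles, UCN17 has A2058G in 4 of 6, and UCN18 has A2059G in 3 of 5. MIC was determined for erythromycin by microbroth dilution in 96-well plates.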

[22] = system: Staphylococcus aureus; experiment: Antimicrobial activity against Staphylococcus aureus UCN14 with A2058T mutation in rrl allele; format: functional; how it was run: as §5
[23] = system: Escherichia coli; experiment: Inhibition of ribosomal subunit assembly in Escherichia coli assessed as reduction in mature 23S rRNA at 100 ug/ml; format: functional
[24] = system: Escherichia coli; experiment: Inhibition of large ribosomal subunit assembly in Escherichia coli assessed as accumulation of 23S rRNA in 40S fraction at 100 ug/ml after 2 hrs by sucrose gradient fractionation at 25 degC; format: functional, organism-based; how it was run: as §1
[25] = system: Escherichia coli; experiment: Inhibition of small ribosomal subunit assembly in Escherichia coli assessed as accumulation of 16S rRNA at 100 ug/ml after 1 hr by sucrose gradient fractionation at 37 degC; format: functional, organism-based; how it was run: as §1
[26] = system: Escherichia coli; experiment: Inhibition of small ribosomal subunit assembly in Escherichia coli assessed as accumulation of 16S rRNA at 100 ug/ml after 2 hrs by sucrose gradient fractionation at 25 degC; format: functional, organism-based; how it was run: as §1
[27] = system: Staphylococcus aureus; experiment: Antimicrobial activity against Staphylococcus aureus UCN17 with A2058G mutation in rrl allele; format: functional; how it was run: as §5
[28] = system: Escherichia coli; experiment: Inhibition of large ribosomal subunit assembly in Escherichia coli assessed as accumulation of 23S rRNA in 70S and 50S fractions at 100 ug/ml after 1 hr by sucrose gradient fractionation at 37 degC; format: functional, organism-based; how it was run: as §1
[29] = system: Escherichia coli; experiment: Antimicrobial activity against Escherichia coli at 100 ug/ml after 8 hrs; format: functional; how it was run: as §4
[30] = system: Escherichia coli; experiment: Inhibition of ribosomal subunit assembly in Escherichia coli assessed as reduction in mature 23S rRNA at 7 ug/ml in presence of E-peptide; format: functional

Row | SMILES | inhibition [3] | inhibition [5] | inhibition [6] | inhibition [7] | inhibition [8] | inhibition [10] | inhibition [12] | inhibition [15] | inhibition [17] | inhibition [18] | also measured
1 | O=C(N[C@H](CO)[C@H](O)c1ccc([N+](=O)[O-])cc1)C(Cl)Cl [CHLORAMPHENICOL] | Active | Active | Active | Active | Active | Active | Active | Active | Active | Active | inhibition [1]: Active; inhibition [2]: Active; inhibition [4]: Active; inhibition at 7 µg/mL [9]: 50%; inhibition [11]: Active; inhibition [13]: Active; inhibition [14]: Active; Activity [16]: 70%
2 | CC[C@H]1OC(=O)[C@H](C)[C@@H](O[C@H]2C[C@@](C)(OC)[C@@H](O)[C@H](C)O2)[C@H](C)[C@@H](O[C@@H]2O[C@H](C)C[C@H](N(C)C)[C@H]2O)[C@](C)(O)C[C@@H](C)C(=O)[C@H](C)[C@@H](O)[C@]1(C)O [ERYTHROMYCIN] | Active | Active | Active | Active | Active | Active | Active | Active | Active | Active | Activity [19]: Active; inhibition [20]: Active; MIC [21]: 512 µg/mL (≈ 698 µM); MIC [22]: 512 µg/mL (≈ 698 µM); inhibition at 100 µg/mL [23]: 30%; inhibition [24]: Active; inhibition [25]: Active; inhibition [26]: Active; MIC [27]: 512 µg/mL (≈ 698 µM); inhibition [28]: Active; Activity [29]: 70%; inhibition at 7 µg/mL [30]: 60%
